Data set [1] concerns MCF7. As to the kind of experiment: Antiproliferative activity against human MCF7 cells expressing estrogen receptor after 48 hrs by MTT assay. To be noted: MCF7, 48 h. It is filed as functional, cell-based. A digest of the protocol:
(§1)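 MTT reduction: 1 × 10⁴ cells/well seeded in DMEM with 10% FBS, incubated 24 h at 37 °C in CO₂. Compounds diluted in culture medium and applied for 48 h. MTT (5 mg/mL stock) added for 4 h, formazan dissolved in DMSO, absorbance read at 540 nm. IC50 taken from growth inhibition. Vehicle control 0.001% DMSO.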
(In general: Tetrazolium assays rely on reduction of a dye to a coloured formazan, in cell work by metabolically active cells.)

In data set [2] the test system is MDA-MB-231. As to the kind of experiment: Antiproliferative activity against human estrogen receptor deficient MDA-MB-231 cells after 48 hrs by MTT assay. The format is functional, cell-based. To be noted: MDA-MB-231, 48 h. A digest of the protocol:
as §1

Data set [3] deals with Vero. As to the kind of experiment: Cytotoxicity against african green monkey Vero cells after 48 hrs by MTT assay. It is filed as cell-based. The note with it: chlorocebus sabaeus.
A short description of data set [4]: Cytotoxicity against osteoblasts after 48 hrs by MTT assay. It is filed as cell-based. To be noted: osteoblast.
Data set [5] concerns the target T1, Estrogen receptor (Homo sapiens) (UniProt P03372).
T1 sequence (whole entry): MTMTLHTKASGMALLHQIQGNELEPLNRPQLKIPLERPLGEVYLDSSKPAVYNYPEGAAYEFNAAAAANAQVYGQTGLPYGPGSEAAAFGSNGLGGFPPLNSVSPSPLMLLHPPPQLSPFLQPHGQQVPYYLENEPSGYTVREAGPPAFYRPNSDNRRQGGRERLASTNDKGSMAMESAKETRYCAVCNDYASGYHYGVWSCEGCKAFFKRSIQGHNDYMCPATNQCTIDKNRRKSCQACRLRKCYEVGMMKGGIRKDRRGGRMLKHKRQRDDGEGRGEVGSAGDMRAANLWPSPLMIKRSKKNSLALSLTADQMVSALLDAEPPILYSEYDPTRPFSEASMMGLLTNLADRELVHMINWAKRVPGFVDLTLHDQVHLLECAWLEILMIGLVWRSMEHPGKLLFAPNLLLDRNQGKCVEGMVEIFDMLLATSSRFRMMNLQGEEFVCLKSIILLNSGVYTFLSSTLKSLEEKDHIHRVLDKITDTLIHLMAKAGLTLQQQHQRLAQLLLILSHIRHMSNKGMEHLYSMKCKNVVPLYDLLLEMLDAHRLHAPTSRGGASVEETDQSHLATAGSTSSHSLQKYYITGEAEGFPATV
Nature of the data set: Transactivation of ERalpha expressed in african green monkey COS7 cells at 5 uM after 24 hrs by luciferase reporter gene assay. The format is cell-based. To be noted: COS-7. A digest of the protocol:
(§2)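 Cos-7 cells, 40,000 per well, seeded 24 h before co-transfection with 200 ng pGL3-Gal4Tk-Luc reporter plus ERα or ERβ expression plasmid and pRL-CMV. Compounds given, then cells harvested 24 h post-transfection for dual-luciferase assay. Firefly signal normalised to Renilla and GFP, expressed as fold over VP-16 control. Mean ± SD of three independent experiments.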

The target in data set [6] is Estrogen receptor beta (Homo sapiens) (UniProt Q92731). As to the kind of experiment: Transactivation of ERbeta expressed in african green monkey COS7 cells at 5 uM after 24 hrs by luciferase reporter gene assay. It is filed as cell-based. To be noted: COS-7. A digest of the protocol: as §2
Background: Reporter assays use an easily measured gene product as a stand-in for the process of interest.

For data set [7], the system named is MCF7. Nature of the data set: Induction of apoptosis in human MCF7 cells assessed as DNA fragmentation at 20 uM after 24 hrs by ELISA. It is filed as functional, cell-based. A digest of the protocol:
(§3)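 BrdU-labelled cells incubated with compound for 24 h. Cells lysed 30 min at rt and spun at 250g for 10 min. Supernatant captured on adsorbed anti-DNA antibody, fixed by microwave 5 min, then probed 90 min with peroxidase anti-BrdU; OD read at 370 nm. Kit positive and negative controls used. Duplicates from two independent experiments.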

In data set [8] the test system is MDA-MB-231. Nature of the data set: Induction of apoptosis in human MDA-MB-231 cells assessed as DNA fragmentation at 10 uM after 24 hrs by ELISA. It is filed as functional, cell-based. A digest of the protocol:
as §3
A general note: An ELISA detects its analyte on a solid surface through an enzyme-linked reagent.

For data set [9], the system named is MDA-MB-231. Nature of the data set: Induction of apoptosis in human MDA-MB-231 cells assessed as DNA fragmentation at 20 uM after 24 hrs by ELISA. It is filed as functional, cell-based. A digest of the protocol:
as §3

Data set [10] deals with MDA-MB-231. Nature of the data set: Induction of apoptosis in human MDA-MB-231 cells assessed as morphological changes at 10 uM after 18 hrs using Hoechst 33342 staining by fluorescent microscopy. It is filed as functional, cell-based. The essentials:
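10,000 cells seeded on 18-mm coverslips and grown 24 h. Medium replaced, then cells treated with 10 µM compound for 18 h. Stained with Hoechst 33342 0.5 µg/ml in 4% paraformaldehyde for 30 min at 37 °C. Random fields imaged by fluorescence microscopy; viable versus apoptotic cells judged qualitatively by fluorescence and nuclear fragmentation.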

For data set [11], the system named is MCF7. As to the kind of experiment: Induction of apoptosis in human MCF7 cells assessed as caspase induction at 20 uM after 24 hrs by fluorescence assay. It is filed as functional, cell-based. The essentials: (§4)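 Caspase kit covering caspases 2, 3, 6, 7, 8, 9 and 10. MCF-7 cells serum-deprived 4 h, then treated with compound for 24 h at various concentrations. DEVD-rhodamine-110 substrate added; released rhodamine-110 fluorescence read at 560 nm. Camptothecin-treated U937 cells served as positive control. Duplicates from two independent experiments.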

For data set [12], the system named is MDA-MB-231. As to the kind of experiment: Induction of apoptosis in human MDA-MB-231 cells assessed as caspase induction at 20 uM after 24 hrs by fluorescence assay. The format is functional, cell-based.
Data set [13] concerns MDA-MB-231. As to the kind of experiment: Induction of apoptosis in human MDA-MB-231 cells assessed as caspase induction at 40 uM after 24 hrs by fluorescence assay. It is filed as functional, cell-based.
In data set [14] the test system is MCF7. As to the kind of experiment: Induction of apoptosis in human MCF7 cells assessed as DNA fragmentation at 10 uM after 24 hrs by ELISA. It is filed as functional, cell-based. A digest of the protocol: as §3
The test system of data set [15] is MCF7. As to the kind of experiment: Induction of apoptosis in human MCF7 cells assessed as caspase induction at 40 uM after 24 hrs by fluorescence assay. The format is functional, cell-based. A digest of the protocol: as §4
Data set [16] has as its target T2, Prostaglandin G/H synthase 2 (Homo sapiens, UniProt P35354).
T2 sequence (P35354 whole entry): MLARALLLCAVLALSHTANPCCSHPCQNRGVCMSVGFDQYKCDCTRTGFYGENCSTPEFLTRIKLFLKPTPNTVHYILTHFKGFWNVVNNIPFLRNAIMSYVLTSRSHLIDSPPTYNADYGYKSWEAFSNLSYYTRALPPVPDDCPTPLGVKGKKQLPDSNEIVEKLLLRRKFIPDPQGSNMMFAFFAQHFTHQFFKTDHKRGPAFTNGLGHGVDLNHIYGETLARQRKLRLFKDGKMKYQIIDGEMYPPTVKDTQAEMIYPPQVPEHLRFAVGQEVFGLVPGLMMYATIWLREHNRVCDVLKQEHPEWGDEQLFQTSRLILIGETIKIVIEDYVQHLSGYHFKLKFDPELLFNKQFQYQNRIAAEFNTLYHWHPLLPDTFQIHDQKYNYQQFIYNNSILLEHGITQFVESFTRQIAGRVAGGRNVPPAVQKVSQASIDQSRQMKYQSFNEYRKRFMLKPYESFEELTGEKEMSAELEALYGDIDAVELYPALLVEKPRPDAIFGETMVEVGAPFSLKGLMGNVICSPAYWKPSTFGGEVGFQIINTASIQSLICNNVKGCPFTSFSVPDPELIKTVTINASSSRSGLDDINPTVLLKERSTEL

For 17 compounds, IC50 and Activity results are on record in ChEMBL document CHEMBL1137766, “Synthesis and biological evaluation of 3,4,6-triaryl-2-pyranones as a potential new class of anti-breast cancer agents” (Bioorg Med Chem, 2009).

Activity calls are given as the source filed them. The rule behind the calls is not given here.

Chain of Estrogen receptor beta (Homo sapiens) (Q92731 whole entry): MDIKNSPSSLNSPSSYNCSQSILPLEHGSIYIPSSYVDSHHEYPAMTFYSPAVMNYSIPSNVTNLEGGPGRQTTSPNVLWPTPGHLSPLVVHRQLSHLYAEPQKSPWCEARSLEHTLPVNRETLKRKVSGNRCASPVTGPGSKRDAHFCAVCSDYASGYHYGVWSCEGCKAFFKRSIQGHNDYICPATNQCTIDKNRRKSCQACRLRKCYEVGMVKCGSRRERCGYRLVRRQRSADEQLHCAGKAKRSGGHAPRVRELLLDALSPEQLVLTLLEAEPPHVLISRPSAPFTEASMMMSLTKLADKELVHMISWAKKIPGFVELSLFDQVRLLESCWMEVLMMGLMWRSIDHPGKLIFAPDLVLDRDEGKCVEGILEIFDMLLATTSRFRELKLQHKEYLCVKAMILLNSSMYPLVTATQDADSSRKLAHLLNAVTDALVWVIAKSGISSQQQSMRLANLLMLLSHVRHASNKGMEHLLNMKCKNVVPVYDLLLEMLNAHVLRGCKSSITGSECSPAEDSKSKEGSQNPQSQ

With `O=c1oc(-c2ccc(OCCN3CCCC3)cc2)cc(-c2ccccc2)c1-c1ccccc1`, the figures for the IC50 in [1] and in data set [2] were 25 µM and 34 µM, respectively. Moreover, the Activity entry in [3] and in data set [4] was “Toxic” each time.

Turning to `COc1ccc(-c2cc(-c3ccccc3)oc(=O)c2-c2ccc(O)cc2)cc1`, the IC50 (usually the concentration that inhibits the measured activity by half) is over 50 µM in data set [1] and over 100 µM in [2].

`O=c1oc(-c2ccccc2)cc(-c2ccc(OCCN3CCCCC3)cc2)c1-c1ccccc1`: the IC50 in data set [1] came to 26 µM; in data set [2] it was 11 µM. In addition, the Activity entry in [3] and in data set [4] was “Toxic” each time.

For `O=c1oc(-c2ccc(O)cc2)cc(-c2ccccc2)c1-c1ccc(O)cc1`, the IC50 in data set [1] was 26 µM; in [2], over 100 µM.

On to `O=c1oc(-c2ccc(O)cc2)cc(-c2ccc(O)cc2)c1-c1ccccc1`, for which the IC50 in data set [1] was 14 µM; in data set [2] it was 26 µM. In addition, the Activity result in data set [3] and in data set [4] was “Non-toxic” each time. Besides, the outcome in data set [5], in [6], in [12] and in [13] was inactive. Also, the outcome in [7], in data set [8], in data set [9], in data set [10] and in data set [11] was Active.

Consider `COc1ccc(-c2cc(-c3ccccc3)oc(=O)c2-c2ccc(OCCN3CCCCC3)cc2)cc1`, for which the IC50 in data set [1] stood at 16 µM; in data set [2] it was 12 µM. Further, the Activity result in data set [3] and in [4] was “Toxic” in each case.

For the compound `O=c1oc(-c2ccccc2)cc(-c2ccc(OCCN3CCCC3)cc2)c1-c1ccccc1`, the IC50 in data set [1] was determined as 14 µM; in data set [2] it was 9 µM. The Activity entry in data set [3] and in [4] was “Toxic” in each case.

With `O=c1oc(-c2ccc(O)cc2)cc(-c2ccccc2)c1-c1ccccc1`, the IC50 in data set [1] is 21 µM; in data set [2], 13 µM. Further, the Activity result in [3] and in data set [4] was “Toxic” in each case.

Consider `COc1ccc(-c2cc(-c3ccccc3)c(-c3ccc(O)cc3)c(=O)o2)cc1`, for which the IC50 turned out to be 14 µM in data set [1] and 17 µM in data set [2]. Also, the Activity result in data set [3] and in data set [4] was “Non-toxic” throughout. The result in [5], in data set [6], in data set [14], in data set [7], in data set [12] and in data set [13] was inactive. In addition, the result in [10] and in data set [11] was Active.

With `CC/C(=C(\c1ccccc1)c1ccc(OCCN(C)C)cc1)c1ccccc1` [TAMOXIFEN], the IC50 amounted to 10 µM in [1] and 20 µM in data set [2].

`O=c1oc(-c2ccccc2)cc(-c2ccccc2)c1-c1ccc(O)cc1`: the IC50 turned out to be 25 µM in data set [1] and 38 µM in data set [2]. Moreover, the Activity entry in [3] and in data set [4] was “Non-toxic” each time. Moreover, the result in data set [5], in [6], in data set [14] and in data set [7] was inactive. The result in data set [10] and in [15] was Active.

For the compound `O=c1oc(-c2ccc(OCCN3CCCCC3)cc2)cc(-c2ccccc2)c1-c1ccccc1`, the values for the IC50 in data set [1] and in data set [2] were 24 µM and over 100 µM, respectively.

`COc1ccc(-c2cc(-c3ccccc3)c(-c3ccc(S(C)(=O)=O)cc3)c(=O)o2)cc1`: the IC50 in data set [16] was 0.02 µM.

As to `O=c1oc(-c2ccccc2)cc(-c2ccc(O)cc2)c1-c1ccccc1`, the IC50 was 38 µM in [1] and over 100 µM in [2].

Consider `O=c1oc(-c2ccccc2)cc(-c2ccccc2)c1-c1ccc(OCCN2CCCC2)cc1`, for which the IC50 is 23 µM in data set [1] and over 100 µM in data set [2].

`O=c1oc(-c2ccccc2)cc(-c2ccccc2)c1-c1ccc(OCCN2CCCCC2)cc1`: the IC50 in data set [1] was over 50 µM; in [2], over 100 µM.

With `O=c1oc(-c2ccccc2)cc(-c2ccc(O)cc2)c1-c1ccc(O)cc1`, the IC50 amounted to 24 µM in data set [1] and 27 µM in data set [2]. The Activity result in [3] and in [4] was “Non-toxic” in each case. The outcome in data set [5], in [6], in [12] and in [13] was inactive. Further, the outcome in data set [14], in data set [7], in data set [9], in [10] and in data set [11] was Active.
